The values that follow come from PubChem BioAssay AID720574 (Broad Institute, 2013).

As usually defined, the inhibition is the change of the read-out against control, counted positive when it falls.

The structures appear in SMILES notation. The whole screen tested about 96,000 compounds, of which about 140 (0.15%) were called active. The sample as a whole holds a higher share of actives than the screen did. A number with no mark means an inactive call.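 The calls were made as follows: active = mean replicate inhibition above about 25%, with at least 55% of replicates also reaching it (limit read from the data, passing the limit was not always enough); inconclusive = only one of those two conditions met; inactive = neither condition met.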

Lysine-specific demethylase 4C (Homo sapiens), sequence (Q9H3R0 2-372 limits assumed): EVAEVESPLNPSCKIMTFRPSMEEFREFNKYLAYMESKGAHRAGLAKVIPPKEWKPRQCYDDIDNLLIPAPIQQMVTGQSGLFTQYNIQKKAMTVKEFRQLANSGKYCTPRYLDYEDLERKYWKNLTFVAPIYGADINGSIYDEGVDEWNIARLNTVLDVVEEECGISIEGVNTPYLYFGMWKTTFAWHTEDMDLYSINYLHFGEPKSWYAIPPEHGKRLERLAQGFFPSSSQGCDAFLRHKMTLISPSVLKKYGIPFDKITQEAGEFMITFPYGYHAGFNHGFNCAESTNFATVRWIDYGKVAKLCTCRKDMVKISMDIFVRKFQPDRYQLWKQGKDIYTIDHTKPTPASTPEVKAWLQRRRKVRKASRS

The target of this experiment is Lysine-specific demethylase 4C (Homo sapiens) (UniProt Q9H3R0). Kind of experiment: inhibitors of GASC-1 (KDM4C) histone demethylase, primary screen, biochemical, single concentration HTS (AID 720574). As to conditions: GST-KDM4C 2-372, H3K9me3 peptide, LANCE TR-FRET; at 12.5 µM; active compounds read high. An outline of the steps:
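Assay system: GST-GASC-1 enzyme fragment 2-372 | Amount: 10 nM enzyme | Medium: HEPES buffer, pH 7.5, plus ascorbate | Reagent: H3K9me3 peptide substrate, Fe(II), 2-oxoglutarate | Doses: Single-point compound screen | Incubation: 30 min demethylation and 1 h detection at room temperature | Measured by: LANCE TR-FRET, excitation 340 nm, emissions 618 and 671 nm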
For orientation: TR-FRET usually uses a lanthanide donor and a delayed reading to cut background.
With `O=C(Nc1ccccc1F)N1CC(=O)N2[C@H](C1)[C@@H](c1ccc(C#CC3CC3)cc1)[C@@H]2CO`, the inhibition is 1.64%.

For `COc1ccc2c3c(n(C)c2c1)[C@H](CO)N(C(=O)NC(C)C)CC31CN(CC2CCCCC2)C1`, the inhibition is -0.934%.

Consider `CO[C@@H]1CN(C)C(=O)c2cc(NC(=O)C3CCCC3)ccc2OC[C@H](C)N(C)C[C@@H]1C`, for which the inhibition was -0.0185%.

Turning to `CO[C@@H]1CN(C)C(=O)c2cc(NC(=O)C3CC3)ccc2OC[C@H](C)N(Cc2ccc(F)cc2)C[C@@H]1C`, the inhibition was -0.0715%.

Regarding `COc1ccc(NC(=O)N(C)C[C@@H]2Oc3ccc(NS(=O)(=O)c4ccc(C)cc4)cc3CC(=O)N([C@@H](C)CO)C[C@H]2C)cc1`, the inhibition was 6.92%.

Take `CN(C)CC(=O)N1[C@@H](CO)[C@H](c2ccccc2)C12CN(C(=O)c1cccc(F)c1)C2`: the inhibition was -0.471%.

In the case of `CCCC#Cc1ccc([C@H]2[C@H](CO)N3C(=O)CN(C(=O)c4ccc(F)cc4)C[C@@H]23)cc1`, the inhibition is 0.883%.

With `CO[C@@H]1CN(C)C(=O)c2ccc(NC(=O)c3ccccc3F)cc2OC[C@@H](C)N(CC2CCOCC2)C[C@H]1C`, the inhibition is 2.15%.

Consider `COc1ccc(S(=O)(=O)N(C)C[C@H]2Oc3c(NC(=O)CCCCCC(=O)Nc4ccccc4N)cccc3C(=O)N([C@H](C)CO)C[C@H]2C)cc1`, for which the inhibition is 0.35%.

With `CN1[C@@H]2CN(C(=O)C3CCCCC3)c3ccccc3[C@@H]2[C@@H]1CO`, the inhibition was 4.33%.

With `COc1ccccc1C(=O)Nc1ccc2c(c1)OC[C@@H](C)NC[C@H](C)[C@@H](OC)CN(C)C2=O`, the inhibition is -1.47%.

As to `CO[C@@H]1CN(C)C(=O)c2ccc(NC(=O)NC(C)C)cc2OC[C@@H](C)N(Cc2ccc(-c3ccccn3)cc2)C[C@H]1C`, the inhibition is 0.434%.

For `O=C(NCc1ccncn1)[C@@H]1[C@@H](CO)[C@@H]2Cn3c(ccc(-c4ccc(F)cc4)c3=O)[C@@H]2N1CC1CC1`, the inhibition is 12.7%.

As for `CCCNC(=O)N1CC2(C1)[C@H](c1ccccc1)[C@@H](CO)N2C(=O)C1CC1`, the inhibition was 1.13%.

On to `C[C@H](CO)N1C[C@H](C)[C@@H](CN(C)Cc2ccc(Oc3ccccc3)cc2)Oc2ccc(NS(=O)(=O)c3ccc(F)cc3)cc2CC1=O`, for which the inhibition was -2.45%.

In the case of `CO[C@@H]1CN(C)C(=O)c2cc(NC(=O)Nc3ccccc3F)ccc2OC[C@H](C)NC[C@H]1C`, the inhibition is 0.557%.

Consider `COCC#Cc1ccc([C@H]2[C@H](CO)N3C(=O)CN(C(=O)Nc4ccccc4F)C[C@@H]23)cc1`, for which the inhibition is 0.262%.

Consider `COC(=O)C[C@H]1CC[C@H]2[C@@H](COc3ccc(NC(=O)Nc4cccc(F)c4)cc3C(=O)N2C)O1`, for which the inhibition was -1.5%.

With `COc1ccc2c3c(n(C)c2c1)[C@H](CO)NCC31CCN(C(=O)Nc2ccccc2F)CC1`, the inhibition is 0.753%.

In the case of `CN1C(=O)c2cc(NC(=O)C3CCC3)ccc2OC[C@@H]2O[C@@H](CC(=O)NCc3ccccc3F)CC[C@@H]21`, the inhibition is -1.68%.

Take `Cc1noc(C)c1S(=O)(=O)N(C)C[C@H]1OCCCC[C@H](C)Oc2ccc(NS(=O)(=O)c3ccccc3)cc2C(=O)N([C@H](C)CO)C[C@@H]1C`: the inhibition was -0.427%.

Turning to `O=C(C[C@@H]1C=C[C@@H](NC(=O)c2cccnc2)[C@H](CO)O1)NCc1ccncn1`, the inhibition was 1.05%.

For `CS(=O)(=O)Nc1ccc2c(c1)[C@@H]1C[C@H](CC(=O)NCc3ccccn3)O[C@@H](CO)[C@@H]1O2`, the inhibition was -0.895%.

With `CC(C)NC(=O)N1C[C@@H]2[C@H](c3ccccc31)[C@@H](CO)N2Cc1ccc(Cl)cc1`, the inhibition is 1.62%.

`COCC(=O)N1CC2(C1)CN(C(=O)COC)[C@@H](CO)c1c2c2ccc(OC)cc2n1C`: the inhibition was 2.79%.

`CN(C)CC(=O)Nc1ccc2c(c1)[C@H]1C[C@@H](CC(=O)NCc3ccc(Cl)cc3)O[C@@H](CO)[C@H]1O2`: the inhibition was -0.979%.

For the molecule `COCC(=O)N(C)C[C@H]1Oc2cc(C#C[C@@H](C)O)ccc2S(=O)(=O)N([C@H](C)CO)C[C@H]1C`, the inhibition is 0.918%.

For the molecule `O=C(C1CCCC1)N1CC(=O)N2[C@@H](CO)[C@H](c3ccc(C#CC4CCCC4)cc3)[C@@H]2C1`, the inhibition is 0.0785%.

As for `CCCN1C[C@@H](C)[C@@H](OC)CN(C)C(=O)c2cc(NC(=O)c3ccccc3)ccc2OC[C@H]1C`, the inhibition was -1.49%.

On to `COc1cccc(-c2ccc([C@@H]3[C@@H](CO)N4C(=O)CN(C(=O)C5CCCCC5)C[C@H]34)cc2)c1`, for which the inhibition was -0.874%.

As to `CCCN1C[C@@H](C)[C@@H](OC)CN(C)C(=O)c2ccc(NC(=O)CC(F)(F)F)cc2OC[C@H]1C`, the inhibition was -0.121%.

On to `C[C@@H]1CN([C@@H](C)CO)C(=O)Cc2cc(NC(=O)Nc3ccc4c(c3)OCO4)ccc2O[C@H]1CN(C)S(=O)(=O)c1ccccc1`, for which the inhibition was -0.169%.

In the case of `C[C@H](CO)N1C[C@H](C)[C@@H](CN(C)S(C)(=O)=O)Oc2cc(C#CC3CC3)ccc2S1(=O)=O`, the inhibition is 4.29%.

As for `COc1cccc(S(=O)(=O)N[C@@H]2C=C[C@H](CC(=O)NC3CCC3)O[C@@H]2CO)c1`, the inhibition was -0.615%.

For the molecule `COc1cccc(-c2ccc3n(c2=O)C[C@@H]2[C@@H](CO)[C@H](C(=O)NC4CCC4)[C@H]3N2C)c1`, the inhibition is 1.02%.

With `CCC(=O)N1[C@@H](CO)[C@@H](c2ccccc2)C12CN(C(=O)Cc1ccccc1)C2`, the inhibition was 7.87%.

In the case of `COc1cccc(NC(=O)N[C@@H]2CC[C@H](CC(=O)Nc3ccccc3)O[C@@H]2CO)c1`, the inhibition is -0.777%.

`COc1ccc(-c2cn(CC[C@H]3CC[C@@H](N)[C@H](CO)O3)nn2)cc1`: the inhibition is -0.108%.

`CCC(=O)Nc1ccc2c(c1)C(=O)N(C)[C@H]1CC[C@H](CC(=O)NCC3CCCCC3)O[C@H]1CO2`: the inhibition is -0.841%.

Regarding `CCCN1[C@@H]2c3ccc(-c4ccccc4OC)c(=O)n3C[C@H]1[C@H](CO)[C@H]2C(=O)NCc1ccccn1`, the inhibition was 0.442%.

On to `O=C(Nc1ccccc1F)N[C@@H]1CC[C@@H](CCNC(=O)C2CC2)O[C@H]1CO`, for which the inhibition is -1.05%.
